5HT1a antag: human 5-HT1a receptor antagonists, primary screen, cell-based, CHO, Ga15 NFAT-bla reporter; CHO 5-HT1a Ga15 NFAT-bla reporter, antagonist mode; inhibition, % at 10 µM; hit rate 0.68% among 62,000; AID 612, 2007;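 active means inhibition above the mean of all tested compounds plus 3 SD, cut at about 43% in these data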;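 further: receptor stimulated by 5-CT agonist at 100 nM near EC80; beta-lactamase reporter measured by ratiometric fluorescence of a cleavable substrate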
Target sequence (P08908 whole entry, looked up): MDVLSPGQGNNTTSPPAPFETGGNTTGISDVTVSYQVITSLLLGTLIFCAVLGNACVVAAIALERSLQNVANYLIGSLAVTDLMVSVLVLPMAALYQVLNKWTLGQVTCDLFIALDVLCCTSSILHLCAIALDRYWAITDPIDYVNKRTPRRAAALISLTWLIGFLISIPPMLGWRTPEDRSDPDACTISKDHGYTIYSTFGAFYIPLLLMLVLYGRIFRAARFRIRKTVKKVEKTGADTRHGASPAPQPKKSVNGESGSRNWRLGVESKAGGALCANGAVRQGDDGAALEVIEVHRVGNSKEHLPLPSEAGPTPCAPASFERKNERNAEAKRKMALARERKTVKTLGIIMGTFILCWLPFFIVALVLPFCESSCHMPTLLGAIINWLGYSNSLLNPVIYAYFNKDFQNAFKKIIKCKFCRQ
HTR1E agonist: 5-HT1E receptor agonists, primary screen, cell-based, HTS; 5-hydroxytryptamine receptor 1E (Homo sapiens), P28566; CHO 5-HT1E Ga15 NFAT-bla reporter, FRET; 0% DMSO wells, 100% control agonist wells; activation, % at 6 µM; hit rate 0.69% among 65,000; AID 574, 2007;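 active means activation above a set limit, the screen-wide mean activation plus 3 SD, cut at about 8.5% in these data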;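 further: 100% = positive control agonist at 1 µM giving full maximal response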
HEK293 NFkB inh: inhibitors of PMA/ionomycin-induced NF-kB reporter, primary screen, antigen receptor NF-kB inhibitor project, cell-based, HEK-293 luciferase reporter, luminescence | hit rate 0.21% among 62,000 | inhibition, % at 3 µM | HEK-293 NF-kB luciferase reporter;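 active means inhibition above the mean of all tested compounds plus 3 SD, cut at about 40% in these data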;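 further: 0% = stimulated DMSO wells and 100% = 10 µM reference inhibitor 5653914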
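Reagent: PMA plus ionomycin mix as NF-kB-activating stimulus. Assay system: NF-kB luciferase reporter HEK-293 cells. Technique: luminescence from luciferase substrate reagent. Incubation: 1 h compound pre-incubation, 16 h PMA/ionomycin at 37 °C. Benchmarks: DMSO only as uninhibited control, 10 µM reference inhibitor as full inhibition. Repeats: tested once.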
5HT1E antag: 5-HT1E receptor antagonists, primary screen, cell-based, HTS; CHO 5-HT1E Ga15 NFAT-bla reporter, FRET, antagonist; inhibition, % at 6 µM; hit rate 0.99% among 65,000; AID 571, 2007;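 active means inhibition above a set limit, the mean inhibition across every tested compound plus 3 SD, cut at about 29% in these data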;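 further: signal is the 460 over 535 nm emission ratio of beta-lactamase substrate; 0% = agonist plus DMSO wells and 100% = wells without agonist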
5HT1a ag: human 5-HT1a receptor agonists, primary screen, cell-based, CHO, Ga15 NFAT-bla reporter. 5-hydroxytryptamine receptor 1A (Homo sapiens), P08908. CHO 5-HT1a Ga15 NFAT-bla reporter, FRET ratio; 0% basal, 100% maximal reference agonist. activation, % at 10 µM. hit rate 0.56% among 65,000. AID 567, 2006;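 active means activation above the screen-wide mean activation plus 3 SD, cut at about 19% in these data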;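 further: 0% = DMSO wells and 100% = 5-CT at EC100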
Jurkat tox 60K: cytotoxicity toward Jurkat T cells, primary screen, cytotoxicity control, cell-based, Jurkat E6.1, 60K MLSMR library | inhibition, % at 4 µM | Jurkat E6.1 viability, ATP luminescence, 48 h | hit rate 1.2% among 56,000;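 active means inhibition above the mean inhibition of all tested compounds plus 3 SD, cut at about 28% in these data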
* marks the source's active call; other numbers are inactive results; . = no result shown. Most compounds without a hit are left out; they make up all but 3.3% or so of the library.

SMILES	5HT1a antag	HTR1E agonist	HEK293 NFkB inh	5HT1E antag	5HT1a ag	Jurkat tox 60K
CCCCCCn1c(=O)c(C(=O)Nc2c(C)n(C)n(-c3ccccc3)c2=O)c(O)c2ccccc21	-19.6	-0.5	6.4	-4.5	83.6*	-2.0
CCCCn1c(O)c(C(CC)=NCCCN(C)C)c(=O)[nH]c1=O	-4.5	0.1	-7.4	-5.6	0.8	-10.6
C1=C(c2c[nH]c3ccccc23)CCNC1	16.2	91.5*	3.3	-13.3	4.5	-6.6
C=CCn1c(O)c(C(C)=NCc2cc(OC)cc(OC)c2)c(=O)[nH]c1=O	-17.4	-0.2	20.7	11.8	0.0	37.4*
CC1=CC(C)C(COC(N)=O)(COC(N)=O)C(C)C1 (stereo not drawn)	-1.1	-0.1	19.3	-6.3	1.8	1.1
CCN1CCN(Cc2ccc(C)cc2C)CC1	-6.7	4.1	17.0	-2.9	-1.3	5.7
CCCCOCCCn1c(N)c(C(=O)OC(C)COC)c2nc3ccccc3nc21 (stereo not drawn)	.	10.5*	.	13.7	4.8	.
Cn1c(O)c(C=NCCN2CCN(C(=O)c3ccccc3)CC2)c(=O)n(C)c1=O	-11.0	1.0	19.5	-3.6	-3.4	5.6
CC(C)N1CC=C(c2c[nH]c3ccccc23)CC1	13.6	46.3*	16.4	-1.2	22.7*	2.8
NCCc1c[nH]c2ccc(F)cc12	3.3	81.7*	6.1	-6.0	42.9*	3.0
CCC(C)NC(=O)c1c(N)n(Cc2ccc3c(c2)OCO3)c2nc3ccccc3nc12 (stereo not drawn)	-172.4	30.4*	6.2	-38.7	121.6*	-4.5
CCOc1ccc2[nH]c(=O)c(CN(CCO)C3(c4nnnn4C4CCCCC4)CCCCC3)cc2c1	10.8	-0.8	14.3	11.6	1.8	-0.3
c1ccc2c3c([nH]c2c1)CNCC3	.	0.4	.	-9.6	0.1	.
CC1(C)CC(n2[nH]c(=O)c3c2NC(=O)CSC3c2ccc(F)cc2)CCO1 (stereo not drawn)	3.3	-0.4	7.5	-5.5	0.3	.
Cn1nc(-c2ccc(OCC(=O)N3CCN(Cc4ccccc4)CC3)cc2)c2ccccc2c1=O	-1.6	1.0	29.7	-1.7	-1.2	58.4*
c1ccc2c(CCNCc3ccc4c(c3)OCO4)c[nH]c2c1	5.2	1.6	2.4	3.1	-1.6	-1.8
CCC(C)NC(=O)c1c(N)n(CC2CCCO2)c2nc3ccccc3nc12 (stereo not drawn)	-7.4	8.3	-2.2	-0.2	26.5*	1.4
Cn1c(O)c(C=NCCOc2ccc(Cl)cc2)c(=O)n(C)c1=O	-19.2	0.7	9.3	30.1*	0.2	13.2
Cn1cccc1CN1CCN(C(=O)COc2ccccc2)CC1	-1.0	0.0	8.0	-5.1	-1.4	-3.5
CCCNc1oc(-c2cccc3ccccc23)nc1C#N	-12.8	5.7	-4.1	8.3	58.3*	2.4
CCOc1cc(C2NCc3ccccc3-n3cccc32)ccc1O (stereo not drawn)	20.3	0.2	11.8	-9.8	-0.4	-3.8
O=P(C(c1ccc2c(c1)OCO2)N1CCOCC1)(N1CCOCC1)N1CCOCC1 (stereo not drawn)	8.2	0.0	14.3	-7.9	-2.6	-0.1
COc1ccc(CN2CCN(c3ccccc3)CC2)c(C)c1C	6.9	1.6	3.8	0.7	0.6	-2.8
COc1ccc(C(=O)C(C)(C)NO)cc1	-2.7	8.8*	8.6	10.8	-1.3	-10.1
C[n+]1ccc(-c2ccncc2)cc1	-3.6	0.7	1.8	-6.3	-4.5	-5.8
SMILES	5HT1a antag	HTR1E agonist	HEK293 NFkB inh	5HT1E antag	5HT1a ag	Jurkat tox 60K
CCCCn1c(N)c(C(=O)NCCN2CCOCC2)c2nc3ccccc3nc21	5.1	1.8	9.6	12.3	7.0	-1.3
Cc1ccc(-n2c(O)c(C=Nc3ccccc3N)c(=O)[nH]c2=O)cc1C	7.8	-0.5	-8.8	6.1	1.3	85.8*
O=P1(Nc2cccnc2)COc2ccccc2OC1	-3.4	0.3	4.4	-11.4	-0.9	-8.3
CCOC(=O)c1ccc(NC(=O)C2C3C=CC(O3)C2C(=O)O)cc1 (stereo not drawn)	-0.5	-0.9	0.3	-13.2	-1.9	-9.8
CNCCc1c[nH]c2ccccc12	.	103.7*	.	-17.3	27.7*	.
Cc1ccc(CN2CCN(C)CC2)c(C)c1	-15.7	9.8*	1.2	-1.1	-2.6	-1.2
CC(=NCCCN1CCOCC1)c1c(O)[nH]c(=O)[nH]c1=O	-1.2	-0.1	20.9	9.2	-1.0	9.3
CC(C)CCNC(=O)c1c(N)n(CC2CCCO2)c2nc3ccccc3nc12 (stereo not drawn)	-18.1	9.7*	6.4	-1.9	35.3*	.
Cn1ncnc2c(=O)n(C)c(=O)nc1-2	85.4*	4.5	99.1*	101.0*	6.7	88.2*
CCOCC(=O)NC1CCSC1=O (stereo not drawn)	-3.9	0.2	12.9	6.8	-3.6	1.8
CCOc1cccc(C2NCc3ccccc3-n3cccc32)c1O (stereo not drawn)	0.9	15.3*	17.3	-4.0	-0.3	-1.5
CN(C)CCOC(=O)c1cn(Cc2ccccc2)c2ccccc12	.	58.8*	.	16.2	1.6	.
Cc1cc(OC(=O)c2ccco2)c2c3c(c(=O)oc2c1)CCC3	-6.4	0.2	23.0	32.5*	-0.7	0.8
CN1C(=O)N(C)C(=O)C2(Sc3ccccc3C2=O)C1=O	1.3	0.1	1.4	-0.9	-1.6	0.7
CCCCCn1c(=O)c(C(=O)Nc2ccncc2)c(O)c2ccccc21	-11.7	-0.7	-12.1	1.8	0.3	2.1

Source: PubChem BioAssay (The Scripps Research Institute Molecular Screening Center)
